In publication PMC6220780 (Clinical Pharmacology in Drug Development, 2018):
Where two headings read alike, the source gives them in different places. Marks after values point to notes of the source that are not given here.

Columns and labels:
[1] = assay type: in vivo, human
In short: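 Samples were assayed by validated HPLC-MS/MS (solid-phase extraction, deuterated internal standard, negative-ion MRM; LLOQ 0.05 ng/mL). Parameters came from noncompartmental analysis. Group effects were assessed by ANOVA as geometric mean ratios to the normal-function group with 90% CIs.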

[2] = tested on: SGLT2; conditions: cited from earlier work
[3] = Urinary excretion of luseogliflozin and metabolites up to 72 hours; assay type: in vivo, human; conditions: single 5-mg dose of luseogliflozin
In short: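 24-h urine was collected before dosing and over 0–24, 24–48 and 48–72 h after a single oral dose. Parent compound and metabolites were quantified by validated LC-MS/MS after solid-phase extraction with deuterated internal standards (parent LLOQ 0.1 ng/mL). Excretion rates were estimated from the urine concentrations.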

[4] = tested on: Japanese patients with type 2 diabetes mellitus; test: 24-hour urinary glucose excretion; assay type: in vivo, human; conditions: single 5-mg oral dose, mean ± SD
In short: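 Patients were hospitalized for 6 days and 5 nights on a stable diet, with no other antidiabetic drugs. A single oral dose of the test compound was given before breakfast on day 3. Glucose was measured by autoanalyzer in 24-h pooled urine collected before and after dosing.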

[5] = tested on: Japanese patients with type 2 diabetes mellitus; test: Safety: adverse events after a single 5-mg dose; assay type: in vivo, human
In short: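 Adverse events were recorded by type and incidence from monitoring of clinical laboratory tests, body weight, vital signs and electrocardiograms. Monitoring covered a 6-day hospital stay with a single oral dose on day 3, plus a follow-up visit 3–5 days after discharge.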

[6] = tested on: Japanese patients with type 2 diabetes mellitus; test: Plasma glucose; assay type: in vivo, human; conditions: for FPG change from baseline / FPG postdose: single 5-mg oral dose, mean ± SD; for changes in plasma glucose AUC0-4 from baseline: single 5-mg dose
In short: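 Hospitalized patients received a single oral dose before breakfast on day 3. Plasma glucose was sampled predose and at 0.5, 1, 2, 4, 6, 8, 12 and 24 h and measured by autoanalyzer. AUC was calculated by the linear trapezoidal rule, with change from the day before dosing estimated per patient. Change in AUC0-4 was analyzed by 1-sample t test.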

In the case of `CCOc1ccc(Cc2cc([C@@H]3S[C@H](CO)[C@@H](O)[C@H](O)[C@H]3O)c(OC)cc2C)cc1` [luseogliflozin, (1S)‐1,5‐anhydro‐1‐[5‐(4‐ethoxybenzyl)‐2‐methoxy‐4‐methylphenyl]‐1‐thio‐D‐glucitol], the “ratio of the geometric mean (90%CI) of Cmax to the Cmax of G1” value (shortened to “ratio … (90%CI) of Cmax to the Cmax of G1”) ([1]; G2 versus G1) is reported as 0.922 (0.756–1.13), the “ratio of the geometric mean of AUCinf (90%CI) to that of G1” value (from here on “ratio … (90%CI) to that of G1”) ([1]; G2 versus G1) is reported as 1.05 (0.900–1.21) and the “ratio … (90%CI) of Cmax to the Cmax of G1” value ([1]; G3a versus G1) is reported as 0.939 (0.720–1.22). For the same molecule, the “ratio … (90%CI) to that of G1” value ([1]; G3a versus G1) was 1.05 (0.842–1.32), the “ratio … (90%CI) of Cmax to the Cmax of G1” value ([1]; G3b versus G1) was 0.781 (0.607–1.01) and the “ratio … (90%CI) to that of G1” value ([1]; G3b versus G1) was 1.04 (0.879–1.23). For the same molecule, the “plasma concentration 72 hours after administration as fraction of the Cmax” value ([1]; G4, single 5-mg dose of luseogliflozin) was “approximately one‐fiftieth”, the “ratio … (90%CI) of Cmax to the Cmax of G1” value ([1]; G4 versus G1) was 0.724 (0.525–0.999) and the “ratio … (90%CI) to that of G1” value ([1]; G4 versus G1) was 1.21 (0.947–1.53). For the same molecule, the concentration at 72 h ([1]; human, plasma, oral, 5 mg) was 1.28 to 3.15 ng/mL, the “selectivity for SGLT2 over SGLT1” value ([2]; SGLT2 versus SGLT1) was 1770 fold and the IC50 ([2]; read-out: half-maximal inhibitory concentration (IC50) for SGLT2) was 2.26 nM. The “excreted in urine up to 72 hours after administration” value (shortened to “excreted in urine up to 72 hours”) ([3]; G1) was 4.68%, the “excreted in urine up to 72 hours” value ([3]; G2) was 4.15% and the “excreted in urine up to 72 hours” value ([3]; G3a) was 3.25%. The “excreted in urine up to 72 hours” value ([3]; G3b) was 2.90%, the “excreted in urine up to 72 hours” value ([3]; G4) was 2.15% and the “UGE0-24 change from baseline” value ([4]; G1, eGFR ≥90, n = 11) was 88.3 ± 36.9 g/day. For the same molecule, the UGE0-24 postdose ([4]; G1, eGFR ≥90, n = 11) was 111 ± 36.0 g/day, the “UGE0-24 change from baseline” value ([4]; G2, eGFR 60–89, n = 17) was 69.7 ± 19.1 g/day and the UGE0-24 postdose ([4]; G2, eGFR 60–89, n = 17) was 82.6 ± 23.8 g/day. The “UGE0-24 change from baseline” value ([4]; G3a, eGFR 45–59, n = 9) was 57.3 ± 14.9 g/day, the UGE0-24 postdose ([4]; G3a, eGFR 45–59, n = 9) was 64.4 ± 24.4 ^b g/day and the “UGE0-24 change from baseline” value ([4]; G3a, eGFR 45–59, n = 9, listed as Luseogliflozin) was 57.3 ± 14.9 ^b g/day. The “UGE0-24 change from baseline” value ([4]; G3b, eGFR 30–44, n = 12) was 35.3 ± 10.8 g/day, the UGE0-24 postdose ([4]; G3b, eGFR 30–44, n = 12) was 39.4 ± 12.9 ^c g/day and the “UGE0-24 change from baseline” value ([4]; G3b, eGFR 30–44, n = 12, listed as Luseogliflozin) was 35.3 ± 10.8 ^c g/day. The “UGE0-24 change from baseline” value ([4]; G4, eGFR <30, n = 6) was 21.8 ± 7.10 g/day, the UGE0-24 postdose ([4]; G4, eGFR <30, n = 6) was 23.7 ± 8.83 g/day and the “AEs judged as moderate: increased blood glucose, patients” value ([5]; 57 patients) was 2. For the same molecule, the “AEs judged as moderate: syncope, patients” value ([5]; 57 patients) was 1, the “number of AEs in the total study population” value ([5]; 57 patients, all of mild to moderate severity) was 12 and the “Adverse event: Rash (Skin and subcutaneous tissue disorders)” value ([5]; G1 (n = 11)) was 1. For the same molecule, the “All adverse events: number of patients” value ([5]; G1 (n = 11)) was 1, the “Adverse event: Blood glucose increased (Investigations)” value ([5]; G2 (n = 17)) was 1 and the “Adverse event: Bundle branch block, right (Cardiac disorders)” value ([5]; G2 (n = 17)) was 1. The “All adverse events: number of patients” value ([5]; G2 (n = 17)) was 2, the “All adverse events: number of events” value ([5]; G3a (n = 10)) was 2 and the “All adverse events: number of patients” value ([5]; G3a (n = 10)) was 2. For the same molecule, the “Adverse event: Blood glucose increased (Investigations)” value ([5]; G3b (n = 13)) was 1, the “Adverse event: Dizziness (Nervous system disorders)” value ([5]; G3b (n = 13)) was 1 and the “Adverse event: Syncope (Nervous system disorders)” value ([5]; G3b (n = 13)) was 1. For the same molecule, the “All adverse events: number of patients” value ([5]; G3b (n = 13)) was 3, the “All adverse events: number of patients” value ([5]; G4 (n = 6)) was 0 and the “deaths or serious AEs” value ([5]; any group) was “no deaths or serious AEs were observed”. For the same molecule, the “AEs judged to be related to luseogliflozin administration” value ([5]; both judged to be mild) was “rash in the G1 group and dizziness in the G3b group”, the “changes in laboratory parameters or vital signs” value ([5]; during the study, data not shown) was “no clinically relevant changes” and the “number of patients with AEs in the total study population” value ([5]; of the 57 patients) was 8. The “FPG change from baseline” value ([6]; G1, eGFR ≥90, n = 11) was -27.4 ± 23.5 mg/dL, the FPG postdose ([6]; G1, eGFR ≥90, n = 11) was 139.7 ± 25.2 mg/dL and the “changes in plasma glucose AUC0-4 from baseline” value (“changes … from baseline” below) ([6]; G1, P < .05) was −135 mg⋅h/dL. For the same molecule, the “FPG change from baseline” value ([6]; G2, eGFR 60–89, n = 17) was -15.1 ± 13.6 mg/dL, the FPG postdose ([6]; G2, eGFR 60–89, n = 17) was 136.4 ± 37.0 mg/dL and the “changes … from baseline” value ([6]; G2, P < .05) was −104 mg⋅h/dL. The “FPG change from baseline” value ([6]; G3a, eGFR 45–59, n = 9) was −11.3 ± 13.5 ^b mg/dL, the FPG postdose ([6]; G3a, eGFR 45–59, n = 9) was 140.1 ± 26.6 ^b mg/dL and the “changes … from baseline” value ([6]; G3a, P < .05) was −108 mg⋅h/dL. The “FPG change from baseline” value ([6]; G3b, eGFR 30–44, n = 12) was −4.8 ± 11.8 ^c mg/dL, the FPG postdose ([6]; G3b, eGFR 30–44, n = 12) was 135.7 ± 24.3 ^c mg/dL and the “changes … from baseline” value ([6]; G3b) was −30.2 mg⋅h/dL. For the same molecule, the “FPG change from baseline” value ([6]; G4, eGFR <30, n = 6) was 2.2 ± 7.9 mg/dL, the FPG postdose ([6]; G4, eGFR <30, n = 6) was 125.8 ± 21.1 mg/dL and the “changes … from baseline” value ([6]; G4) was −32.6 mg⋅h/dL. The “difference in plasma glucose AUC0-4 from G1 (90%CI)” value (“difference … (90%CI)” for short) ([6]; between G1 and G2) was 32.3 (−22.8–87.5), the “difference … (90%CI)” value ([6]; between G1 and G3a) was 26.7 (−38.6 to 91.9) and the “difference … (90%CI)” value ([6]; between G1 and G3b) was 92.2 (21.9–163). For the same molecule, the “difference … (90%CI)” value ([6]; between G1 and G4) was 72.6 (−1.29 to 146).
